Common to all, as to format: functional, tissue-based
Assay [1] concerns the target T1, Histamine H1 receptor (Cavia porcellus, UniProt P31389). The assay can be described thus: (§1) In vitro for histamine H1 receptor antagonist activity against histamine-induced contractions on isolated guinea pig ileum. The gist of the method:
(§2)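 Isolated ileum from guinea pigs of either sex (~250 g), tested with racemates. Percent inhibition is taken against the submaximal contraction to 0.5 μM histamine without drug, with six observations per drug concentration. IC50 is the concentration giving 50% inhibition. pA2 = −log KB by Schild, where KB = B/(x−1) and x is the histamine half-maximal concentration ratio with/without antagonist.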

Assay [2] deals with T1, Histamine H1 receptor. The assay is described as §1. The settings on record: read-out: pA2 (converted).
In assay [3] the target is T1, Histamine H1 receptor. The assay can be described thus: Compound was tested in vitro for histamine H1-antagonist activity against histamine-induced contractions on isolated guinea pig ileum. The gist of the method: as §2

A value given as a limit tells only on which side of the number the result lay.

Experimental findings from ChEMBL document CHEMBL1125507, “Synthesis and antihistaminic activity of some thiazolidin-4-ones” (J Med Chem, 1992) are described below.

T1 sequence (P31389 whole entry): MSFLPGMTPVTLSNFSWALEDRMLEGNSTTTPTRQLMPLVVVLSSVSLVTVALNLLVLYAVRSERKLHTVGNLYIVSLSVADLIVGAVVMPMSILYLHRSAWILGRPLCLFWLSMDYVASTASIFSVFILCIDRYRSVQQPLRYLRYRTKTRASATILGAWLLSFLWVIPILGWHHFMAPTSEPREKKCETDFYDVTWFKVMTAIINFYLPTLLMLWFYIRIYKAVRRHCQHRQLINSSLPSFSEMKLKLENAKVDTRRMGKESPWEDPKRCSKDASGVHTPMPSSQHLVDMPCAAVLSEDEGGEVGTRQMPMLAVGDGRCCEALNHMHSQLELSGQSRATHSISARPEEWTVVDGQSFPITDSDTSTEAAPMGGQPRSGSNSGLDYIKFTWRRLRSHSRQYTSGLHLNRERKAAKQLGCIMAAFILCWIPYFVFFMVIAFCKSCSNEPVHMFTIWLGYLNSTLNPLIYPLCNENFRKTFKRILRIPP

By IC50 is commonly meant the concentration that gives 50% inhibition. Low readings indicate greater potency in that assay, high ones weaker potency in that assay. Compound `CN(C)CCCN1C(=O)CSC1c1ccc(Cl)cc1` (configuration not stated) displayed a 50% inhibitory concentration (IC50) against Histamine H1 receptor [1] of 21000 nM. The Kb on Histamine H1 receptor [2] is 2510 nM.

Take `COc1ccc(C2SCC(=O)N2CCCN(C)C)cc1` (configuration not stated): the IC50 against Histamine H1 receptor [1] was > 100000 nM. Moreover, at Histamine H1 receptor [2], the Kb was 10000 nM.

Consider `CN(C)CCCN1C(=O)CSC1c1ccncc1` (configuration not stated), for which the half-inhibitory concentration (IC50) against Histamine H1 receptor [3] was > 100000 nM.

With `CN(C)CCCN1C(=O)CSC1c1cccc(Br)c1` (configuration not stated), at Histamine H1 receptor [1], the half-inhibitory concentration (IC50) was found to be 60000 nM. Further, the Kb at Histamine H1 receptor [2] was 398 nM.

As to `CN(C)CCCN1C(=O)CSC1c1cccc(F)c1` (configuration not stated), it took 3100 nM to reach half-maximal inhibition against Histamine H1 receptor [1] (IC50). Besides, the Kb at Histamine H1 receptor [2] is 398 nM.

Compound `CC(C)c1ccc(C2SCC(=O)N2CCCN(C)C)cc1` (configuration not stated) came in with an IC50 against Histamine H1 receptor [1] of 1000 nM. Besides, the Kb at Histamine H1 receptor [2] is 2 nM.

With `CN(C)CCCN1C(=O)CSC1c1ccc(N)cc1` (configuration not stated), the midpoint of inhibition at Histamine H1 receptor [1], the IC50, lay at 40000 nM. In addition, the Kb on Histamine H1 receptor [2] is 1000 nM.

Compound `CN(C)CCCN1C(=O)CSC1c1ccccc1` (configuration not stated) showed an IC50 on Histamine H1 receptor [1] of 20000 nM. Further, the Kb at Histamine H1 receptor [2] is 39.8 nM.

`CN(C)CCCN1C(=O)CSC1c1ccc(Br)cc1` (configuration not stated) registered a half-maximal inhibitory concentration (IC50) against Histamine H1 receptor [1] of 2300 nM. The Kb on Histamine H1 receptor [2] was 39.8 nM.

For the compound `Cc1ccc(C2SCC(=O)N2CCCN(C)C)cc1` (configuration not stated), half-maximal inhibition against Histamine H1 receptor [1] (IC50) was put at 1200 nM. On Histamine H1 receptor [2], the Kb is 5.01 nM.

In the case of `CN(C)CCCN1C(=O)CSC1c1ccc(F)cc1` (configuration not stated), on Histamine H1 receptor [1], the half-inhibitory concentration (IC50) is 24000 nM. The Kb on Histamine H1 receptor [2] was 79.4 nM.

Take `CN(C)CCCN1C(=O)CSC1c1cccc([N+](=O)[O-])c1` (configuration not stated): the IC50 on Histamine H1 receptor [1] was > 100000 nM. The Kb on Histamine H1 receptor [2] is 3980 nM.

Turning to `COc1cccc(C2SCC(=O)N2CCCN(C)C)c1` (configuration not stated), at Histamine H1 receptor [1], inhibition was half-maximal at 25000 nM (IC50). Moreover, the Kb at Histamine H1 receptor [2] was 398 nM.

Regarding `Cc1cccc(C2SCC(=O)N2CCCN(C)C)c1` (configuration not stated), at Histamine H1 receptor [1], the 50% inhibitory concentration (IC50) was determined as 5000 nM. Besides, the Kb on Histamine H1 receptor [2] was 20 nM.

As for `CN(C)CCCN1C(=O)CSC1c1ccc([N+](=O)[O-])cc1` (configuration not stated), the IC50 at Histamine H1 receptor [1] was > 100000 nM. Further, the Kb at Histamine H1 receptor [2] was 6310 nM.

As for `CN(C)CCN1C(=O)CSC1c1ccccc1` (configuration not stated), on Histamine H1 receptor [1], the IC50 was > 100000 nM.

As for `CN(C)CCCN1C(=O)CSC1c1cccc(Cl)c1` (configuration not stated), the half-inhibitory concentration (IC50) against Histamine H1 receptor [1] amounted to 2200 nM. Moreover, at Histamine H1 receptor [2], the Kb was 631 nM.
